≈ marks a conversion by molar mass, not a printed value.

From ChEMBL document CHEMBL1147437, “Omega-carboxypyridyl substituted ureas as Raf kinase inhibitors: SAR of the amide substituent” (Bioorg Med Chem Lett, 2004) come the findings set out here.

Test system in the first data set: not listed separately
Nature of the data set: Solubility at pH 2.7. The class given is physicochemical. The note with it: buffer.
Turning to `O=C(Nc1ccc(Oc2ccnc(C(=O)NCCN3CCOCC3)c2)cc1)Nc1ccc(Br)c(C(F)(F)F)c1`, the solubility (as a rule, how much of the substance goes into solution per volume) is 39 µg/mL (≈ 64.1 µM). In turn, `O=C(Nc1ccc(Oc2cncc(C(=O)NCCN3CCOCC3)c2)cc1)Nc1ccc(Cl)c(C(F)(F)F)c1` came in with a solubility of 36 µg/mL (≈ 63.8 µM).

Turning to `O=C(Nc1ccc(Oc2ccnc(C(=O)NCCN3CCOCC3)c2)cc1)Nc1ccc(Cl)c(C(F)(F)F)c1`, the solubility is 141 µg/mL (≈ 250 µM). Still for that read-out and setting: for `COc1ccc(C(F)(F)F)cc1NC(=O)Nc1ccc(Oc2cncc(C(=O)NCCN(C)C)c2)cc1` the value was 129 µg/mL (≈ 249 µM); for `CNC(=O)c1cncc(Oc2ccc(NC(=O)Nc3cc(C(F)(F)F)ccc3OC)cc2)c1`, ≤ 4 µg/mL.

Test system in another data set: not listed separately
Description: Solubility at pH 7.2. Type of data set: physicochemical. The settings on record: buffer. In short, it runs like this: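 Aqueous solubility determined in 0.5× PBS at pH 7.2; reported in µg/mL.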
Consider `O=C(Nc1ccc(Oc2ccnc(C(=O)NCCN3CCOCC3)c2)cc1)Nc1ccc(Br)c(C(F)(F)F)c1`, for which the solubility was ≤ 5 µg/mL. On the same count and under the same terms, to `O=C(Nc1ccc(Oc2cncc(C(=O)NCCN3CCOCC3)c2)cc1)Nc1ccc(Cl)c(C(F)(F)F)c1` belongs ≤ 5 µg/mL; to `O=C(Nc1ccc(Oc2ccnc(C(=O)NCCN3CCOCC3)c2)cc1)Nc1ccc(Cl)c(C(F)(F)F)c1`, ≤ 5 µg/mL.

In turn, `COc1ccc(C(F)(F)F)cc1NC(=O)Nc1ccc(Oc2cncc(C(=O)NCCN(C)C)c2)cc1` had a solubility of 41 µg/mL (≈ 79.2 µM). In the case of `CNC(=O)c1cncc(Oc2ccc(NC(=O)Nc3cc(C(F)(F)F)ccc3OC)cc2)c1`, the solubility is ≤ 4 µg/mL.

Another data set deals with RAF proto-oncogene serine/threonine-protein kinase (Homo sapiens, UniProt P04049). Nature of the data set: Inhibitory activity against human Raf-1 kinase.
Chain of RAF proto-oncogene serine/threonine-protein kinase (P04049 whole entry): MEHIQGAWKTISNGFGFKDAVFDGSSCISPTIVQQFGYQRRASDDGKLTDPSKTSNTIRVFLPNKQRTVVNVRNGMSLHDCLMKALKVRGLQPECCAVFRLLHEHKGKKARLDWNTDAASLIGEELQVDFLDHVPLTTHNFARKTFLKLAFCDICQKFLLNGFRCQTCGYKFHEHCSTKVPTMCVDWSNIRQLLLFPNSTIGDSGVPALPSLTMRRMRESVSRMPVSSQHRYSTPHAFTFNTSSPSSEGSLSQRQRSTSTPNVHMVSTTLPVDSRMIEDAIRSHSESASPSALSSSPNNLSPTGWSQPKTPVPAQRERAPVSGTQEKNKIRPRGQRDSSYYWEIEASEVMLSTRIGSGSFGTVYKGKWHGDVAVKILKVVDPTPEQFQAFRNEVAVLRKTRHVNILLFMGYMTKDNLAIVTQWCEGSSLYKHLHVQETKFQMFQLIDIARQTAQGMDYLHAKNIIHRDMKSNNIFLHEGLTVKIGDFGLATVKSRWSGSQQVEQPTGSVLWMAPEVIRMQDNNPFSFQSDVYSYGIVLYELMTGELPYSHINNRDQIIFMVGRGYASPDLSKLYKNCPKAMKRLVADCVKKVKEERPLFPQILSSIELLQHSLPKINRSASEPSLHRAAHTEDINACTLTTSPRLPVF
Details: not given
In short, it runs like this:
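EE-tagged c-Raf and Mek made in baculovirus-infected Sf-9 cells, immuno-affinity purified. Raf (4 μg/mL) with Mek substrate (20 μg/mL) in 200 mM Tris pH 8.2, 100 mM NaCl, 20 mM 2-mercaptoethanol; compound added before starting with 10 μM γ-[³³P]ATP stock. 32 °C, 25 min; phosphocellulose filter capture, scintillation count.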
`CNC(=O)c1cncc(Oc2ccc(NC(=O)Nc3ccc(Cl)c(C(F)(F)F)c3)cc2)c1`: the IC50 (in general, the midpoint of a concentration-inhibition curve) is 50 nM. Still for that read-out and setting: to `COc1ccc(C(F)(F)F)cc1NC(=O)Nc1ccc(Oc2cccc(C(=O)Nc3ccc(N(C)C)cc3)c2)cc1` belongs 410 nM; to `CC(C)(C)c1cc(NC(=O)Nc2ccc(Oc3cccc(C(=O)NCc4ccccc4)c3)cc2)no1`, 460 nM; to `O=C(Nc1ccc(Oc2ccnc(C(=O)NCCN3CCOCC3)c2)cc1)Nc1ccc(Br)c(C(F)(F)F)c1`, 60 nM. On the same count and under the same terms, to `CC(C)NC(=O)c1cc(Oc2ccc(NC(=O)Nc3ccc(Cl)c(C(F)(F)F)c3)cc2)ccn1` belongs 2300 nM; to `CNC(=O)c1cc(Oc2ccc(NC(=O)Nc3cc(C(F)(F)F)ccc3OC)cc2)ccn1`, 53 nM.

Compound `CNC(=O)c1cccc(Oc2ccc(NC(=O)Nc3cc(C(F)(F)F)ccc3OC)cc2)c1` gave an IC50 of 130 nM. As for `CNC(=O)c1cccc(Oc2ccc(NC(=O)Nc3ccc(Cl)c(C(F)(F)F)c3)cc2)c1`, the IC50 amounted to 130 nM.

Regarding `O=C(Nc1ccc(Oc2cncc(C(=O)NCCN3CCOCC3)c2)cc1)Nc1ccc(Cl)c(C(F)(F)F)c1`, the IC50 was 140 nM. The IC50 values of the last two compounds are within 1.5-fold of each other. As to `COc1ccc(NC(=O)c2cccc(Oc3ccc(NC(=O)Nc4cc(C(F)(F)F)ccc4OC)cc3)c2)cn1`, the IC50 was 150 nM. Take `CCNC(=O)c1cc(Oc2ccc(NC(=O)Nc3cc(C(F)(F)F)ccc3OC)cc2)ccn1`: the IC50 was found to be 460 nM. In turn, `O=C(Nc1ccc(Oc2cccc(C(=O)Nc3cccnc3)c2)cc1)Nc1ccc(Cl)c(C(F)(F)F)c1` yielded an IC50 of 44 nM. This IC50 is about 10-fold lower than that of the compound before. Still for that read-out and setting: to `CN(C)C(=O)c1cc(Oc2ccc(NC(=O)Nc3ccc(Br)c(C(F)(F)F)c3)cc2)ccn1` belongs 170 nM; to `CCNC(=O)c1cccc(Oc2ccc(NC(=O)Nc3cc(C(C)(C)C)on3)cc2)c1`, 130 nM; to `CN(C)C(=O)c1cc(Oc2ccc(NC(=O)Nc3ccc(Cl)c(C(F)(F)F)c3)cc2)ccn1`, 300 nM. Same read-out and setting: for `O=C(Nc1ccc(Oc2cccc(C(=O)NCCN3CCOCC3)c2)cc1)Nc1ccc(Cl)c(C(F)(F)F)c1` the value was 70 nM; for `O=C(Nc1ccc(Oc2cccc(C(=O)NCCNc3ccccc3)c2)cc1)Nc1ccc(Cl)c(C(F)(F)F)c1`, 160 nM; for `O=C(Nc1ccc(Oc2ccnc(C(=O)NCCN3CCOCC3)c2)cc1)Nc1ccc(Cl)c(C(F)(F)F)c1`, 73 nM. Take `COc1ccc(C(F)(F)F)cc1NC(=O)Nc1ccc(Oc2ccnc(C(=O)N(C)C)c2)cc1`: the IC50 stood at 330 nM. Compared with the last compound, the IC50 is about 4.5-fold higher. On the same count and under the same terms, for `COc1ccc(C(F)(F)F)cc1NC(=O)Nc1ccc(Oc2cccc(C(=O)Nc3ccc(N4CCOCC4)cc3)c2)cc1` the value was 210 nM.

`CNC(=O)c1cccc(Oc2ccc(NC(=O)Nc3cc(C(C)(C)C)on3)cc2)c1` showed a 50% inhibitory concentration (IC50) of 120 nM. Same read-out and setting: for `CC(C)(C)c1cc(NC(=O)Nc2ccc(Oc3ccncc3)cc2)no1` the value was 230 nM; for `COc1ccncc1NC(=O)c1cccc(Oc2ccc(NC(=O)Nc3ccc(Cl)c(C(F)(F)F)c3)cc2)c1`, 130 nM; for `CC(C)(C)c1cc(NC(=O)Nc2ccc(Oc3cccc(C(=O)Nc4cccnc4)c3)cc2)no1`, 68 nM. As to `O=C(Nc1ccc(Oc2cccc(C(=O)NCCN3CCCCC3)c2)cc1)Nc1ccc(Cl)c(C(F)(F)F)c1`, inhibition was half-maximal at 82 nM (IC50). This IC50 and that of the compound before are within 1.5-fold of each other.

As to `COc1ccc(C(F)(F)F)cc1NC(=O)Nc1ccc(Oc2cncc(C(=O)NCCN(C)C)c2)cc1`, the half-inhibitory concentration (IC50) is 100 nM. On to `CCNC(=O)c1cc(Oc2ccc(NC(=O)Nc3ccc(Br)c(C(F)(F)F)c3)cc2)ccn1`, for which 27 nM corresponded to half-maximal inhibition (IC50).

With `CC(C)(C)c1cc(NC(=O)Nc2ccc(Oc3cccc(C(=O)Nc4ccccc4)c3)cc2)no1`, the IC50 worked out at 370 nM.

Turning to `CCNC(=O)c1cc(Oc2ccc(NC(=O)Nc3ccc(Cl)c(C(F)(F)F)c3)cc2)ccn1`, the IC50 amounted to 26 nM. This IC50 is about 14-fold lower than that of the compound before. On the same count and under the same terms, for `COc1ccc(C(F)(F)F)cc1NC(=O)Nc1ccc(Oc2ccnc(C(=O)NCC(C)C)c2)cc1` the value was 500 nM; for `CNC(=O)c1cc(Oc2ccc(NC(=O)Nc3ccc(Br)c(C(F)(F)F)c3)cc2)ccn1`, 6 nM; for `COc1ccc(C(F)(F)F)cc1NC(=O)Nc1ccc(Oc2cncc(C(=O)NCCN3CCOCC3)c2)cc1`, 63 nM. Still for that read-out and setting: to `COCCNC(=O)c1cccc(Oc2ccc(NC(=O)Nc3ccc(Cl)c(C(F)(F)F)c3)cc2)c1` belongs 110 nM. On the same count and under the same terms, to `CNC(=O)c1cncc(Oc2ccc(NC(=O)Nc3cc(C(F)(F)F)ccc3OC)cc2)c1` belongs 61 nM. Compound `CCCNC(=O)c1cccc(Oc2ccc(NC(=O)Nc3cc(C(C)(C)C)on3)cc2)c1` registered an IC50 of 140 nM. This IC50 lies about 2.3-fold higher than the previous one. Take `CNC(=O)c1cc(Oc2ccc(NC(=O)Nc3cc(C(C)(C)C)on3)cc2)ccn1`: the midpoint of inhibition, the IC50, lay at 38 nM.

The compound `COc1ccc(C(F)(F)F)cc1NC(=O)Nc1ccc(Oc2cccc(C(=O)Nc3cccnc3)c2)cc1` displayed an IC50 of 100 nM. Still for that read-out and setting: for `O=C(Nc1ccc(Oc2cccc(C(=O)Nc3ccc(N4CCOCC4)cc3)c2)cc1)Nc1ccc(Cl)c(C(F)(F)F)c1` the value was 160 nM. Still for that read-out and setting: for `CCC1CCCN1CNC(=O)c1cccc(Oc2ccc(NC(=O)Nc3ccc(Cl)c(C(F)(F)F)c3)cc2)c1` (configuration not stated) the value was 270 nM; for `CN(C)C(=O)c1cccc(Oc2ccc(NC(=O)Nc3cc(C(C)(C)C)on3)cc2)c1`, 5800 nM; for `CN(C)c1ccc(NC(=O)c2cccc(Oc3ccc(NC(=O)Nc4ccc(Cl)c(C(F)(F)F)c4)cc3)c2)cc1`, 230 nM. Same read-out and setting: for `CC(C)(C)c1cc(NC(=O)Nc2ccc(Oc3ccccc3)cc2)no1` the value was 1100 nM.
